Experimental data reported in PubChem BioAssay.
Activity calls are given as the source filed them.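 The calls were made as follows, unless noted: active = inhibition above 20% together with a positive visual image hit; inconclusive = visual image hit but inhibition not above 20%; inactive = no visual image hit.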

Key:
[1] = inhibitors of TNFa-induced NFkB p65 translocation, primary screen, imaging, HUVEC, MLSMR starter and 10KST1 sets (AID 438); settings: HUVEC TNFa-induced p65 nuclear translocation; cell count: measured here: nuclei count (cytotoxicity indicator), at 2.08 µM; inhibition: at 2 µM, stronger effect = higher value, 0% TNFa-plus-vehicle, 100% no-TNFa wells;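 also: compound added about 3h40 before a 20 min TNFalpha stimulation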;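 as to inhibition: signal is the nuclear over cytoplasmic p65 intensity ratio per well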
[2] = inhibitors of E-selectin induction by TNFa, primary screen, imaging, HUVEC, immunofluorescence, MLSMR starter and 10KST1 sets (AID 487;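 active = visually confirmed hit in the image check and inhibition above 20%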;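 as to inhibition: signal is fraction of cell area covered by stained E-selectin grains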;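 as to nuclei count: 100% = median nuclei count of all wells on the same plate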); settings: HUVEC TNFalpha-induced E-selectin immunofluorescence imaging, at 2 µM; inhibition: stronger effect = higher value; nuclei count: measured here: cell number, toxicity
[3] = DUSP6 inhibitors restoring Erk phosphorylation by chemical complementation, primary imaging in DUSP6-transfected HeLa (AID 609;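 active = compounds giving at least 50% inhibition in the cell-based MKP-3 phosphatase rescue imaging test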;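 as to inhibition: phospho-Erk level distribution per well compared with pooled transfected vehicle control wells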); settings: HeLa MKP-3 transfected, phospho-Erk imaging KS statistic, at 10 µM, cells stimulated with TPA for 15 min
[4] = molecular target: Dual specificity protein phosphatase 6 (Homo sapiens) (UniProt Q16828); experiment: as above; settings: HeLa MKP-3 transfected, phospho-Erk imaging KS statistic; at 10 µM; stronger effect = higher value; cells stimulated with TPA for 15 min
[5] = molecular target: Voltage-gated potassium channel subunit beta-2 (Rattus norvegicus) (UniProt P62483); experiment: KvBeta enzyme negative modulators, primary screen, biochemical, NADPH fluorescence (AID 622;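 active = fluorescence slope higher than the sample average by over 3 SD, cut at about -0.22 in these data, passing the limit was not always enough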;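 also: slope of raw intensity against log time taken from 70 to 1610 s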); settings: recombinant KvBeta, 4-cyanobenzaldehyde reduction, at 10 µM, stronger effect = higher value
[6] = molecular target: Voltage-gated potassium channel subunit beta-2 (Rattus norvegicus) (UniProt P62483); experiment: KvBeta positive modulators, primary screen, biochemical, NADPH fluorescence (AID 623;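 active = NADPH fluorescence slope more negative than the mean of all samples by about 3 SD, 99.7% confidence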;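 also: fluorescence intensity change per second fitted from 20 to 320 s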); settings: Recombinant KvBeta, NADPH fluorescence decrease slope, 10 min; at 10 µM; stronger effect = lower value
[7] = molecular target: Alpha-2C adrenergic receptor (Homo sapiens) (UniProt P18825); experiment: modulators of alpha2C/GIRK thallium flux, primary screen, cell-based, HEK293 alpha2C/GIRK1/2 (AID 624;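 active = fluorescence slope after compound addition differing from the mean of all screened samples at 99.7% confidence, in either direction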;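 also: slope of fluorescence ratio to pre-addition baseline per second over 15 to 24 s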); settings: thallium flux BTC fluorescence, at 10 µM, actives lie on both sides
[8] = inhibitors of larval lipid processing in zebrafish, primary screen, whole organism, PED6 fluorescence, gall bladder and intestine (AID 686;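 active = a full or partial loss of lipid-probe fluorescence in the fish gall bladder, intestine or both, judged by eye; inactive = no fluorescence loss, or compound toxic to the fish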;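 also: larvae 5 to 7 days old with five fish per well; signal comes from phospholipase A2 cleavage of quenched PED6 carried via bile; overnight exposure to compound and PED6 before scoring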); settings: Zebrafish larvae PED6 lipid processing, fluorescence scoring; screened at 20 µM (by protocol)
Method in brief: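 Test system – live zebrafish larvae aged 5-7 days, whole organism · Buffer or medium – E3 fish medium · Reagent – quenched phospholipase substrate PED6, 100 nM final, ingested by larvae · Doses – 20 µM single dose · Incubation – overnight compound and PED6 incubation · Technique – visual fluorescence microscopy scoring of gall bladder, gut · Read-out basis – visual per-well fluorescence inhibition score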

[9] = inhibitors of Chlamydomonas gravitaxis, primary screen, whole organism, Chlamydomonas reinhardtii, WT vs cilia-less mutant, absorbance, 96-well (AID 463189;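 active = inhibition at or above 50% relative to wild type and mutant plate controls; inactive = inhibition below 50%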;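 also: 0% = wild type cc124 cells in DMSO and 100% = ciliumless bld1 mutant cells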); settings: OD600 absorbance, 2 days, at 10 µM, stronger effect = higher value
[10] = measured here: cell density z-score
[11] = measured here: nuclear c-Myc green intensity z-score
[12] = measured here: nuclear pErk red intensity z-score, stronger effect = higher value

Chain of Dual specificity protein phosphatase 6 (Homo sapiens) (Q16828 whole entry, looked up): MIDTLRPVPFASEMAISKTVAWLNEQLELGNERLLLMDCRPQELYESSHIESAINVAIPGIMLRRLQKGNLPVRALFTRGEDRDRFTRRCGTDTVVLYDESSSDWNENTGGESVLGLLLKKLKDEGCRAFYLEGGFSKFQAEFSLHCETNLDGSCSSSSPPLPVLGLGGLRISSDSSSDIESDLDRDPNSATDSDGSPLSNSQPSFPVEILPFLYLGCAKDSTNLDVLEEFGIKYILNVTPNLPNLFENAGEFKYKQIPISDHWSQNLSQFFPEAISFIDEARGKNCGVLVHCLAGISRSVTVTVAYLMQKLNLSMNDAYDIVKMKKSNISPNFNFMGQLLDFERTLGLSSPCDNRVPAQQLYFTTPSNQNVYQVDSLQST
Chain of Voltage-gated potassium channel subunit beta-2 (Rattus norvegicus) (P62483 whole entry, looked up): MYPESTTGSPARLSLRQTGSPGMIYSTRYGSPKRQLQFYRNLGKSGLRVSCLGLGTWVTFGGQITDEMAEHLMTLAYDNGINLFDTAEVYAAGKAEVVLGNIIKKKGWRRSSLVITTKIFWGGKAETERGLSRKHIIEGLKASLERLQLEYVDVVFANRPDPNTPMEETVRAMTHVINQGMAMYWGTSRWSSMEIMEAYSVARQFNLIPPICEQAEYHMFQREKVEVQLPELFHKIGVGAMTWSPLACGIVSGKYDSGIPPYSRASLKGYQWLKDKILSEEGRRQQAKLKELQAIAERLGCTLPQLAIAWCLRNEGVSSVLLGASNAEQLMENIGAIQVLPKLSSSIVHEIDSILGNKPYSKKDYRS
Chain of Alpha-2C adrenergic receptor (Homo sapiens) (P18825 whole entry, looked up): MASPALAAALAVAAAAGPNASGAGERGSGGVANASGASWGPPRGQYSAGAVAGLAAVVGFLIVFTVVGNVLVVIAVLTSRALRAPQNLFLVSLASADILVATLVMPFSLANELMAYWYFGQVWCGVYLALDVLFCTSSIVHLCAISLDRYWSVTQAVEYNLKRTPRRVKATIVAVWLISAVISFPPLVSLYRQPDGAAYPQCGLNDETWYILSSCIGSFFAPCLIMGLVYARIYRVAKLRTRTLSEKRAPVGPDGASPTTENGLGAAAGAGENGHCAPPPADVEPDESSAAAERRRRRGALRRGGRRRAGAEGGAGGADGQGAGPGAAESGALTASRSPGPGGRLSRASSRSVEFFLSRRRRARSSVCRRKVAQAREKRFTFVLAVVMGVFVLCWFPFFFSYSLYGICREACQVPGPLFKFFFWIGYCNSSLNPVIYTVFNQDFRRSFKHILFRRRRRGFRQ

| SMILES | cell count [1] | inhibition [1] | inhibition [2] | nuclei count [2] [%] | z-score [3, 10] | z-score [3, 11] | z-score [3, 12] | inhibition [4] | fluorescence slope [5] | NADPH fluorescence slope [6] | slope [7] | outcome [8] | inhibition [9] |
| --- | --- | --- | --- | --- | --- | --- | --- | --- | --- | --- | --- | --- | --- |
| CCOC(=O)c1[nH]c2ccc(OC)cc2c1NC(=O)CCN1CCN(Cc2ccccc2)CC1 | 541 | -11.2% (inactive) | -92.4% (inactive) | 165 | 1.87 | 1.32 | -0.24 | 1.12% (inactive) | -0.173 (inactive) | -2.9e-05 (inactive) | 0.00459 (inactive) | inactive | 16.3% (inactive) |
| COc1ccc(OC)c(C2/C(=C(/O)c3cnn(-c4ccccc4)c3C)C(=O)C(=O)N2CCN(C)C)c1 (centres undefined) | 452 | 1.9% (inactive) | 8.9% (inactive) | 86.9 | -1.51 | 0.604 | -0.829 | -1.75% (inactive) | -0.47 (inactive) | -9.5e-06 (inactive) | 0.00657 (inactive) | inactive | 12% (inactive) |
| CCN(CC)c1ccc2cc(-c3nnc(-c4ccncc4)o3)c(=O)oc2c1 | 490 | -5.2% (inactive) | -87.1% (inactive) | 137 | -0.456 | 1.6 | 0.914 | 72.4% (inactive) | -0.436 (inactive) | -0.000104 (inactive) | 0.00165 (inactive) | inactive | 6.54% (inactive) |
| COc1cc(-c2nn3c(-c4ccccn4)nnc3s2)cc(OC)c1OC | 600 | -13.9% (inactive) | -249% (inactive) | 171 | 1.12 | -1.51 | 0.045 | -2.47% (inactive) | -0.449 (inactive) | -0.000128 (inactive) | 0.00656 (inactive) | inactive | 13.6% (inactive) |
| CCN1CCN(c2nc3c(C)cccn3c(=O)c2/C=C(\C#N)S(=O)(=O)c2ccc(C)cc2)CC1 | 519 | -0.8% (inactive) | -173% (inactive) | 118 | 0.354 | -1.44 | 0.701 | 1.6e-07% (inactive) | -0.51 (inactive) | -6.4e-05 (inactive) | 0.00274 (inactive) | inactive | 14.6% (inactive) |
| OCCCc1nc2ccccc2n1CCc1ccccc1 | 390 | -15.7% (inactive) | -395% (inactive) | 203 | 1.19 | -1.69 | -0.407 | 20.8% (inactive) | -0.421 (inactive) | -4.3e-05 (inactive) | 0.00481 (inactive) | inactive | 15.3% (inactive) |
| COCCCNC(=O)C(C#N)c1nc2ccccc2nc1N1CCN(Cc2ccccc2)CC1 (centres undefined) | 630 | -5.8% (inactive) | -33.3% (inactive) | 156 | -0.882 | -0.494 | -0.556 | -8.27% (inactive) | -0.472 (inactive) | -0.00034 (inactive) | 0.00118 (inactive) | inactive | 33.7% (inactive) |
| CCC1(C)Cc2c(sc3[nH]c(=O)[nH]c(=O)c23)CS1 (centres undefined) | 666 | -8.2% (inactive) | -11.4% (inactive) | 170 | 0.81 | -1.43 | -0.857 | 1.75% (inactive) | -0.519 (inactive) | -4.7e-05 (inactive) | 0.00488 (inactive) | inactive | 2.21% (inactive) |
| COc1ccc(C2=CC(c3cccc(OC)c3)n3nnnc3N2)cc1 (centres undefined) | 539 | -14.8% (inactive) | -119% (inactive) | 145 | 2.98 | -1.71 | -0.495 | 13.7% (inactive) | -0.474 (inactive) | -6.4e-05 (inactive) | 0.00383 (inactive) | inactive | 6.7% (inactive) |
| COC(=O)c1ccc(-c2sc3nc(N4CCOCC4)c4c(c3c2N)CC(C)(C)OC4)o1 | 595 | -19.5% (inactive) | -62.4% (inactive) | 153 | -1.25 | 1.71 | 2.19 | -0.624% (inactive) | -0.16 (inactive) | -2.4e-05 (inactive) | 0.00678 (inactive) | inactive | -4.84% (inactive) |
| CC(C)(C)C1=Nn2c(nnc2-c2ccccn2)SC1 | 537 | -5.5% (inactive) | -200% (inactive) | 165 | 1.25 | 0.795 | -0.0968 | -2.47% (inactive) | -0.417 (inactive) | -0.000136 (inactive) | 0.00561 (inactive) | inactive | -9.77% (inactive) |
| Nc1ccc(Cl)cc1/C(=N/O)c1ccccc1 | 337 | -13.8% (inactive) | -23% (inactive) | 65.2 | 0.198 | 0.536 | -0.0149 | 1.75% (inactive) | -0.451 (inactive) | 9e-06 (inactive) | 0.00461 (inactive) | inactive | 16.2% (inactive) |
| Cc1c(N=Cc2c(O)n(C3CCCCC3)c(=O)[nH]c2=O)c(=O)n(-c2ccccc2)n1C | 671 | -20.1% (inactive) | -93.8% (inactive) | 139 | -0.195 | -1.05 | 0.314 | 21% (inactive) | -0.396 (inactive) | -3e-05 (inactive) | 0.00508 (inactive) | active; weak signal in gallbladder and intestine | -4.72% (inactive) |
